Cneo AK release – causes C. neoformans cell lysis. adenylate kinase release luminescence, 4 h; normalised: neutral wells 0, clomiphene wells 100. lysis activity, % at 15 µM. actives 0.2% (n = 360,000). AID 651654;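 active means mean lysis activity across replicates of at least 80%, whatever share of replicates individually reach that level; inactive means mean lysis activity below 80%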
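Test system: log-phase Cryptococcus neoformans yeast cells; Quantity: yeast cell density of 5 × 10^6 cells/mL; Buffer or medium: YPD; Doses: single compound concentration per well; Timing: 4 h at 37 °C static, read 1 h later; Measured by: AK luminescence; Read-out basis: lysis from increased AK signal; Control set: Clomiphene as positive control.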
Ecoli rRNA inh – inhibitors of bacterial rRNA selective over humanized ribosomes; E. coli WT GFP vs humanized-ribosome RFP mutants, fluorescence, 24 h; active compounds read low; DMSO median 0, no signal -100; GFP signal change (wild-type ribosome), % (no concentration beside the values); actives 1.6% (n = 350,000); AID 720706;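 active means significant combined selectivity score with lowered wild-type GFP, culture density cut under 30%, mutant RFP and density less affected; inactive means any of these conditions unmet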
F508del corr – CFTR F508del correction in bronchial cells; CFBE cells, YFP halide quenching; stimulated with forskolin plus potentiator P3; % fluorescence drop versus neutral controls; activity (quench increase), % at 7.58 µM; actives 0.36% (n = 350,000); AID 720511;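 active means mean added fluorescence quench of at least 8% versus neutral control, with both replicates also reaching 8%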;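 further: cells transiently co-express mutant CFTR-F508del with the halide-sensitive YFP; corrector assay measuring rescue of mutant channel to the surface after 24 h compound exposure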
CaV13 ICDI inh – Disruptors of the CACNA1D IQ motif to Ca2+-dependent inactivation inhibitor domain association, primary screening, Förster resonance energy transfer in intact living … | HEK cells, CFP/YFP FRET ICDI-IQ, plate reader, 10 min; percent FRET-ratio fall versus neutral wells | inhibition, % at 12.3 µM | actives 0.098% (n = 340,000) | AID 743397;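 active means mean replicate inhibition of at least 30% and at least 1% of replicates passing that level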;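 further: 0% = median of the neutral control wells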
The depositor's hits bear a star; · = no result shown; + = active, no number; ! = a repeat was not active. Rows were chosen to be rich in hits. Some 1.7% of all compounds tested hit in one or more screens of this group.

SMILES | Cneo AK release | Ecoli rRNA inh | F508del corr | CaV13 ICDI inh
O=C1c2cccc3c(O)ccc(c23)C(=O)N1Cc1ccco1 | 0 | 62 | 27* | -24
COc1ccccc1C(=O)N1C[C@H]2[C@@H](c3ccccc31)[C@@H](CO)N2C(=O)Cc1ccccc1 | 101* | 2 | 7 | ·
CC(=O)Nc1ccc2c(c1)C(=O)N(C)C[C@H](C)[C@@H](CN(C)C)O2 | · | 1 | · | ·
S=C(NCCc1ccccc1)N1CCc2ccccc2C1 | · | -22* | -4 | 0
COc1cc(C)ccc1OCc1cc(C(=O)N2CCC(c3ccc(F)cc3)C2)no1 (stereo not drawn) | -6 | -14* | -3 | -13
COCc1cc(C)nc(SCC(=O)Oc2ccc(Cl)cc2)c1C#N | · | -18 | 1 | 47*
COc1cc(-c2nc3cnccn3c2Nc2ccc(C)cc2)ccc1O | -2 | -41* | 1 | -7
CC(NCCC1(Cc2ccccc2Cl)CCOC(C)(C)C1)c1cccs1 (stereo not drawn) | 1 | -39* | 2 | -5
O=S(=O)(Cc1ccccc1)NCC[C@@H]1CC[C@H](NS(=O)(=O)c2ccc(F)cc2)[C@@H](CO)O1 | 0 | 1 | 2 | ·
Cc1ccc(C(=O)c2sc(Nc3ccccc3)c(C#N)c2N)cc1 | · | · | · | -6
C[C@@H]1CN([C@@H](C)CO)C(=O)c2cc(-c3cncnc3)cnc2O[C@H]1CN(C)C(=O)Cc1ccccc1 | 80* | 4 | 2 | ·
Cc1c(Cl)c(=O)n2c(=O)c(Cl)c(C)n12 | -1 | 13 | 0 | +
COC(=O)[C@@]1(C)[C@H]2C(=O)N(Cc3ccccc3)C(=O)[C@H]2[C@H]2CN=C(SCc3ccc(Cl)cc3)N21 | 1 | -21* | 0 | -4
C[C@@H]1CN([C@@H](C)CO)C(=O)c2ccccc2-c2ccccc2CO[C@@H]1CN(C)C(=O)[C@H](Cc1ccccc1)N(C)C | · | -1 | · | ·
CC(=O)Nc1ccc(NC(=O)C(C)OC(=O)CCCc2c[nH]c3ccccc23)cc1 (stereo not drawn) | -3 | 1 | 3 | -6
O=C(c1ccc(Cl)c(S(=O)(=O)N2CCCCCC2)c1)N1CCN(c2ccccc2O)CC1 | · | -44* | 0 | 5
COCC(=O)NC[C@H]1N[C@H](CO)[C@H]1c1ccc(C2=CCCC2)cc1 | 97* | -1 | 1 | ·
CO[C@H]1CN(C)C(=O)c2ccc(NS(C)(=O)=O)cc2OC[C@H](C)NC[C@@H]1C | · | -1 | · | ·
O=C(Nc1ccc2nc(-c3ccc4nc[nH]c4c3)[nH]c2c1)c1cccs1 | 4 | · | · | -6
O=C(c1cnccn1)N1CC(=O)N2[C@@H](CO)[C@H](c3ccc(/C=C/c4ccccc4)cc3)[C@@H]2C1 | · | 0 | 2 | ·
CC(C)Cn1c(=O)c(C(=O)Nc2cnccn2)c(O)c2ccccc21 | 1 | · | · | ·
C[C@@H]1CN([C@@H](C)CO)C(=O)c2cc(NS(=O)(=O)c3ccccc3)ccc2O[C@H]1CN(C)C(=O)NC1CCCCC1 | 112* | 2 | -4 | ·
O=C1c2ccccc2C(=O)N1Cc1ccco1 | 1 | · | · | 0
O=C(Nc1ccccc1)c1nc[nH]c1C(=O)Nc1ccccc1F | 0 | · | 9.5* | -3
O=C(Nc1nnc(C2=COCCO2)o1)c1ccc(Cc2ccccc2)cc1 | · | -46* | -2 | 9
SMILES | Cneo AK release | Ecoli rRNA inh | F508del corr | CaV13 ICDI inh
Cn1c(=O)c([N+](=O)[O-])c(NCCc2ccccc2)c2ccccc21 | -1 | · | · | -5
CC(=O)N1[C@@H]2c3ccc(C4=CCCC4)c(=O)n3C[C@H]1[C@H](CO)[C@H]2C(=O)NC1CCCC1 | · | 3 | -2 | ·
COc1ccc(S(=O)(=O)Nc2cccc3c2O[C@@H](CN(C)Cc2ccncc2)[C@@H](C)CN([C@@H](C)CO)C3=O)cc1 | 0 | 1 | 2 | ·
COc1ccccc1-c1cnc2c(c1)C(=O)N([C@H](C)CO)C[C@H](C)[C@H](CN(C)CC1CC1)O2 | · | -1 | -1 | ·
COc1ccc2[nH]cc(CCNC(=S)NCCc3ccccc3)c2c1 | 2 | -35* | -2 | -3
COC(=O)C[C@@H]1C[C@H]2c3cc(NS(=O)(=O)c4ccc(OC)cc4)ccc3O[C@H]2[C@H](CO)O1 | 2 | -2 | 0 | ·
O=S(=O)(Nc1ccc(Cl)cn1)c1ccc(Cl)cc1 | · | 6 | -2 | -18
O=C(NC1CCCC1)[C@H]1[C@H](CO)[C@H]2Cn3c(ccc(-c4ccncc4)c3=O)[C@H]2N1CCc1ccccc1 | 5 | -5 | 0 | ·
COc1cc(/C=C2\SC(=S)N(NC(=O)c3ccncc3)C2=O)ccc1O | · | 5 | 13* | -24
O=C(CCC(=O)N1CCN(c2ccc(F)cc2)CC1)N1CCN(c2ccc(F)cc2)CC1 | 1 | -21* | 1 | -12
COCC#Cc1ccc([C@@H]2[C@@H](CO)N3CCCCN(S(=O)(=O)c4ccccc4F)C[C@@H]23)cc1 | 2 | · | -2 | ·
CCCC(=O)Nc1ccc2c(c1)C(=O)N(C)[C@@H]1CC[C@H](CC(=O)N3CCc4ccccc4C3)O[C@H]1CO2 | 59 | 3 | -2 | ·
Cc1ccc(-n2c(-c3ccccc3)c[n+]3c2CCc2ccccc2-3)c(C)c1 | · | -53* | 0 | 2
O=C(COC(=O)c1ccccc1C(=O)c1ccccc1)NCCc1ccccc1 | · | -26 | -1 | -3
COc1ccc(Cl)cc1NC(=O)CN(C)C(=O)Cn1[nH]c(=O)c2ccccc2c1=O | -1 | -20* | -3 | -15
C[C@H]1CN([C@@H](C)CO)S(=O)(=O)c2ccc(C#CCN(C)C)cc2O[C@H]1CN(C)CC1CC1 | 10 | -4 | 1 | ·
C[C@H](CO)N1C[C@H](C)[C@H](CN(C)S(=O)(=O)c2ccc(F)cc2)Oc2c(NC(=O)c3ccc(-c4nccs4)cc3)cccc2C1=O | 7 | -5 | 3 | ·
CCc1cccc(NC(=O)CCc2c(C)nn(-c3ccc(N4CCCCC4)nn3)c2C)c1 | -1 | -32* | -1 | -3
CN(c1ccccc1)S(=O)(=O)c1cccc(NC(=O)CCN2C(=O)C3CCCCC3C2=O)c1 (stereo not drawn) | 6 | -29* | 0 | 5
CN(C)S(=O)(=O)c1cccc(NC(=O)c2cc3c(cc2Cl)N2CCCCCC2=NS3(=O)=O)c1 | · | -4 | 3 | -7
Clc1cccc(Cc2c(-c3cccc(Br)c3)nc3ccc(Br)cn23)c1 | -1 | -6 | 0 | -4

Screening data deposited in PubChem BioAssay by Broad Institute.
